Laboratory results as given in PMC8742637 (Clinical and Translational Science, 2021).
Where two headings read alike, the source gives them in different places.

How the values were obtained:
[1] = assay type: in vivo, human
Outline: (§1)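 Single-center, randomized, open-label, laboratory-blinded, two-period, two-sequence crossover in healthy volunteers. Each subject got one oral dose of the fixed-dose combination or the co-administered reference tablets with ~240 ml water after a 10-h fast. Washout was at least 21 days. Parent drugs were measured in plasma by LC-MS after protein precipitation. Noncompartmental analysis used actual times, with t½ = ln(2)/λz.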

[2] = assay type: in vivo; conditions: human, plasma, oral, 5 mg
Outline: as §1

[3] = assay type: in vivo; conditions: human, plasma, po, 10 mg
Outline: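 Single-center, randomized, open-label, three-period, six-sequence crossover in healthy volunteers. Each drug was given alone and with the other as a single oral dose after a 10-h fast. Blood was sampled to 72 h, and washout was at least 21 days. Plasma was analysed by LC-MS with stable isotope-labeled internal standards. Noncompartmental parameters: AUC0-T by linear trapezoidal rule, AUC∞ = AUC0-T + Clast/λz.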

[4] = Study 3: safety, treatment-emergent adverse events; assay type: in vivo, human; conditions: BISO 10 mg, RAMI 10 mg alone or together, % of subjects in the Safety population in each treatment group
[5] = Bioequivalence studies 1 and 2: PK summary across both treatments and studies; assay type: in vivo, human
Outline: as §1

| observed ISCV (intrasubject coefficient of variation) for Cmax ([1]; Study 1, expected 32%) | half-life ([1]; human, plasma, oral, 10 mg) | half-life [2] | AUC(0-inf) [3] | AUC(0-t) [3] | Cmax [3] | Tmax [3] | half-life [3] | median time to ramipril peak concentration ([5]; across both treatments and studies 1 and 2) | time after dosing at which BISO peak concentrations were achieved ([5]; across both treatments, studies 1 and 2, BISO 10 mg single oral dose, fasting) | half-life ([5]; human, plasma, oral) | Compound | Subjects with at least one drug‐related TEAE [4] |
| --- | --- | --- | --- | --- | --- | --- | --- | --- | --- | --- | --- | --- |
| 36% | 2.17 to 2.32 h | 1.39 to 1.68 h | 18.1 ng·h/mL | 17.1 ng·h/mL | 24.1 ng/mL | 0.5 h | 2.03 h | 0.50 h | – | – | CCOC(=O)[C@H](CCc1ccccc1)N[C@@H](C)C(=O)N1[C@H](C(=O)O)C[C@@H]2CCC[C@@H]21 [RAMI, ramipril] | 3 (10.7) n (%) |
| – | – | – | 777 ng·h/mL | 732 ng·h/mL | 42.6 ng/mL | 2.33 h | 11.2 h | – | 2.33 h | 10.7 to 10.9 h | CC(C)NCC(O)COc1ccc(COCCOC(C)C)cc1 (stereo not drawn) [BISO, bisoprolol] | 4 (13.8) n (%) |
